# Results reported in the RNAGym collection of RNA variant scans (doi:10.1126/science.aae0568).
# This sample holds only a part of the variants without activity.
# B1: tRNA (parent)
# chain: GUUCCGUUGGCGUAAUGGUAACGCGUCUCCCUCCUAAGGAGAAGACUGCGGGUUCGAGUCCCGUACGGAACG
# Variants of: B1
# Assay: yeast fitness relative to wild type (ratio to wild type); higher = fitter; tRNA-Arg(CCU), competitive growth, 37 C, YPD
# How it was run: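 Changes in genotype frequencies gave Darwinian fitness relative to wild type. Frequencies were read by 100-nucleotide paired-end sequencing of gene amplicons before and after pooled Saccharomyces cerevisiae strains, carrying tRNA-Arg(CCU) gene variants at the native locus, were competed in YPD at 37°C for 24 hours in six replicates. A genotype was kept only with ≥ 100 starting reads, and estimates < 0.5 were set to 0.5.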
row,Variant,yeast fitness
1,A21C C27U U47A,0.545
2,A21C C34G A36G C46A C66A A70G,≤ 0.5
3,A21C G23A G58C A65U,≤ 0.5
4,A21C C27U C33A A37C,0.554
5,A20U A57U,0.762
6,A20U C27G C46G C49U,≤ 0.5
7,A21C C34G A36G C46A,0.586
8,A20U G48A,0.922
9,A20U A42U G67A G68C,≤ 0.5
10,A21G A42U G56A C61U,≤ 0.5
11,A21C C27A C33U,0.906
12,A20U C31U C62A A69U,≤ 0.5
13,A20U G25C,0.885
14,A20U U26A C55U,0.747
15,A20U G25C C49G A65C A70U,≤ 0.5
16,A21C A36C G56A,0.562
17,A20U A42U U59A,0.59
18,A21C C29U C31G A43U,0.612
19,A21C C22A C29U C49G,≤ 0.5
20,A21C C61G C62G,≤ 0.5
21,A20U U32C A43G,0.659
22,A21C C24U U32A C62G G63A,≤ 0.5
23,A21C G44C G50A A57G G68C,≤ 0.5
24,A20U A43U C49A G68A,≤ 0.5

row,Variant,yeast fitness
1,A20U U28G U32G C34G C66U,≤ 0.5
2,A21C A42U G52A C60A A69G,≤ 0.5
3,A20U C31U G38C,0.553
4,A20U C46G G51C C61U,≤ 0.5
5,A20U C29G U47C C49G G63C,≤ 0.5
6,A20U C24G C31A G58C,0.504
7,A20U A43U C55A U64A,≤ 0.5
8,A20U G38C A45C C60G,≤ 0.5
9,A20U G50A A57U C60G A65U,0.531
10,A21C U59A A65U,≤ 0.5
11,A21C C61A G68A,0.515
12,A21C C24U C46U C60U,≤ 0.5
13,A21G A42G A65C G67A,≤ 0.5
14,A20U C24A A57C,≤ 0.5
15,A21C A43G G58A,0.892
16,A21C A43G G58C,≤ 0.5
17,A21G A36U,0.583
18,A21C C29U A57U C60U C62U C66U,0.564
19,A20U C29U C30G C34A U35A G48C,≤ 0.5
20,A21C U28G A43C G52C G67U,≤ 0.5
21,A20U G25A G67U,0.673
22,A21C C29U A43G C66U,≤ 0.5
23,A21C C30U A45G,≤ 0.5
24,A20U G48C U53C G68C,≤ 0.5

row,Variant,yeast fitness
1,A20U A45G G50A G52A,0.602
2,A20U U32A G67C,0.543
3,A21C G58C,0.84
4,A20U C61A,0.646
5,A20U C61G,0.712
6,A21C C27U A57G,0.79
7,A21C G23U G48C,≤ 0.5
8,A21C C22U C31U C33U G48C,≤ 0.5
9,A21C C30U A43U G48C,≤ 0.5
10,A21C G56A,0.946
11,A20U A42C G48A,0.543
12,A21C U28A G50A,≤ 0.5
13,A21C C22G G38C G51C,≤ 0.5
14,A20U C27G C49A,≤ 0.5
15,A20U C29G A37G G44A G63A,≤ 0.5
16,A21C C62U C66U,0.533
17,A20U A45C A65C,0.63
18,A20U C62U A69C,0.686
19,A20U C46U A69G,0.893
20,A21C A45U G52C,0.581
21,A21G A42G A45G,0.989
22,A20U G44A C60A,≤ 0.5
23,A21C C27G G39C,≤ 0.5
24,A20U U47A A70C,0.536

row,Variant,yeast fitness
1,A21G A36G C60U,0.531
2,A20U U28G U32G C34G,0.513
3,A21G A36U U53A,0.58
4,A21C U28G A43C G52C,≤ 0.5
5,A20U A40G A57G,0.67
6,A20U A40U A69U,0.73
7,A21C C34A G38A A45U,0.546
8,A21C G44C,0.627
9,A21C C24G A37U C55U,≤ 0.5
10,A20U C62U U64G,0.603
11,A21C G23U C62U A65G,≤ 0.5
12,A20U C24G C49G,≤ 0.5
13,A21C C22U G38C A40C,≤ 0.5
14,A20U C34A C62U,0.542
15,A20U U28C A69C,0.699
16,A21C C27U C46G G48A C62G G68C,≤ 0.5
17,A20U G41C G51C C62G,0.735
18,A21C A45C C62G A65C,0.574
19,A21C C27U G58C C62G,≤ 0.5
20,A20U U26C C30A U47A A65U,≤ 0.5
21,A20U C34U C46U G51A C66U,≤ 0.5
22,A21C G67C,0.654
23,A21C C27A C49G,0.54
24,A21C U47A G52C,0.662

row,Variant,yeast fitness
1,A20U G23A A36U A65U,≤ 0.5
2,A21C U26G A65G A69C,≤ 0.5
3,A20U C27U U32C G52C,≤ 0.5
4,A21C C30A C62U A70U,≤ 0.5
5,A21C C24G U32A A42C A65U,0.543
6,A20U G50A G68C,≤ 0.5
7,A21C U26C A57U,≤ 0.5
8,A21C C27U C33U,0.544
9,A20U U64G,0.725
10,A21C A57U C62U,≤ 0.5
11,A21C A37C C55A G58A,0.515
12,A21G A42G,0.714
13,A20U G68A A69C,0.639
14,A20U A65C,0.823
15,A21C C49A A70G,0.626
16,A20U G38A A57U,≤ 0.5
17,A21C C24A C49U,≤ 0.5
18,A21C C62U G68C,0.601
19,A20U C30A A40C,≤ 0.5
20,A21C C46U,0.909
21,A20U C22G C60A,≤ 0.5
22,A21C C27U A45C C49U,≤ 0.5
23,A20U C34G G48C,0.53
24,A21C G48C,0.788

row,Variant,yeast fitness
1,A21C C22G U32A G56C,≤ 0.5
2,A20U C31G C55G A57U,≤ 0.5
3,A20U C55U A57C,≤ 0.5
4,A21C A42U G44C U53C,≤ 0.5
5,A21G A42C G50A,0.648
6,A21C C30G C66A,0.572
7,A20U G25C A37G C60G C61G A70U,≤ 0.5
8,A21C G23A C49A C60G G63A,≤ 0.5
9,A21C A45C C49U,0.582
10,A20U C49G,0.752
11,A21C G68C A69U,≤ 0.5
12,A20U C33U A43G U64C,≤ 0.5
13,A20U C34A C55G C66A,0.561
14,A20U C33A G44A C62U,≤ 0.5
15,A20U A40U U59A,≤ 0.5
16,A21C G25C U26G,0.59
17,A20U C27G C29A A57G A65G,≤ 0.5
18,A20U A70C,0.977
19,A20U G68U,0.792
20,A20U U32G U35A C62U A69C,≤ 0.5
21,A21C C24A G39A,≤ 0.5
22,A20U G50A C60G,≤ 0.5
23,A20U G41C G56C,0.574
24,A21C C34U C66U,≤ 0.5

row,Variant,yeast fitness
1,A21C C33U C61A G68C,≤ 0.5
2,A21C C31G C62U A69G,≤ 0.5
3,A20U A45C G52C,0.568
4,A21C U59C,0.777
5,A20U G38C C49A,≤ 0.5
6,A21C C24G G68C,≤ 0.5
7,A21G A40C C55A,≤ 0.5
8,A21C C29A G41A U54A,≤ 0.5
9,A20U U54C G63U,≤ 0.5
10,A21C C27G,0.537
11,A21C C27U,0.774
12,A20U C31G A36C A45G A70U,≤ 0.5
13,A20U A42U C61U C66U,≤ 0.5
14,A20U C30G A69U,0.59
15,A21C C46G A65U,0.658
16,A21C C31A C46A U54C,≤ 0.5
17,A20U C46U,0.995
18,A20U U26A C62U,0.542
19,A21C U26A C31U,≤ 0.5
20,A21C C29U A45U,0.521
21,A21C C22U C31U C33U,≤ 0.5
22,A20U A43U C49A G58C,0.535
23,A21C C34A,0.605
